The test system of test [1] is ScN2a. The test can be described thus: Inhibition of protease-resistant scrapie prion protein activity in ScN2a cells. It counts as functional, cell-based. Particulars: Mus musculus. The procedure, abridged: (§1)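 Mouse N2a neuroblastoma cells chronically infected with RML scrapie, subcloned for high PrPSc. Grown in MEM with 10% FCS, penicillin-streptomycin and L-glutamine; compound renewed with medium every second day. Lysed day 7 (~80% confluent), proteinase K 20 µg/mL 30 min 37°C, ultracentrifuged pellet immunoblotted with anti-PrP antibody. EC50 from densitometry of five concentrations; full activity means complete loss of PK-resistant PrP; triplicate experiments.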

Test [2] concerns ScN2a. Briefly: Toxicity against mouse ScN2a cells measured as less than 80% confluency after 1 week. It counts as functional. The procedure, abridged: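 RML-infected ScN2a mouse neuroblastoma cells cultured 1 week in MEM with 10% FCS, with compound renewed with medium every second day. Toxicity scored as confluency below 80% at the end of treatment.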
The test system of test [3] is ScN2a. The test can be described thus: Antiprion activity in ScN2a cells assessed as complete reduction of protease-resistant scrapie prion protein. It counts as functional, Mus musculus. The method, boiled down:
as §1

Some results are limits rather than exact numbers.

A word on the EC50: it is the concentration at which the effect is half-maximal. Regarding `c1ccc2c(c1)Sc1ccccc1N2CCCN1CCN(CCCCNc2c3ccccc3nc3ccccc23)CC1`, the EC50 in the test with ScN2a [1] was found to be 300 nM. Besides, the Activity in the test with ScN2a [2] was 4000 nM; in the test with ScN2a [3] it was 750 nM.
`COc1ccc2nc3cc(Cl)ccc3c(NCCCN3CCN(CCCN(c4ccccc4)c4ccccc4)CC3)c2c1` came in with an EC50 in the test on ScN2a [1] of 280 nM. Also, the Activity in the test on ScN2a [2] is 2000 nM; in the test with ScN2a [3] it was 500 nM.
The like results for `COc1ccc2nc3cc(Cl)ccc3c(NCCCCN3CCN(CCCN(c4ccccc4)c4ccccc4)CC3)c2c1` were, in that order, 250 nM, more than 1000 nM and 500 nM.
With `COc1ccc2nc3cc(Cl)ccc3c(NCCCN3CCN(CCCN4c5ccccc5Sc5ccccc54)CC3)c2c1`, the EC50 with ScN2a [1] is 200 nM. Further, the Activity worked out at 2500 nM with ScN2a [2] and 500 nM with ScN2a [3].
The like results for `COc1ccc2nc3cc(Cl)ccc3c(NCCN3CCN(CCCN(c4ccccc4)c4ccccc4)CC3)c2c1` were, in that order, 290 nM, 1500 nM and 500 nM.
In the case of `c1ccc2c(c1)CCc1ccccc1N2CCCN1CCN(CCCCNc2c3ccccc3nc3ccccc23)CC1`, the concentration giving a half-maximal response (EC50) in the test with ScN2a [1] was 150 nM. Also, the results for the Activity in the test with ScN2a [2] and in the test on ScN2a [3] were 750 nM and 400 nM, respectively.
`c1ccc(N(CCCN2CCN(CCCNc3c4ccccc4nc4ccccc34)CC2)c2ccccc2)cc1` showed an EC50 in the test on ScN2a [1] of 120 nM. Also, the values for the Activity in the test on ScN2a [2] and with ScN2a [3] were 1500 nM and 500 nM, respectively.
Compound `COc1ccc2nc3cc(Cl)ccc3c(NCCCN3CCN(CCCN4c5ccccc5CCc5ccccc54)CC3)c2c1` gave an EC50 in the test with ScN2a [1] of 260 nM. The figures for the Activity in the test on ScN2a [2] and in the test with ScN2a [3] were 1500 nM and 500 nM, respectively.
Taken in the same sequence, the figures for `c1ccc(N(CCCN2CCN(CCCCNc3c4ccccc4nc4ccccc34)CC2)c2ccccc2)cc1` were 230 nM, 1000 nM and 400 nM.
For the compound `COc1ccc2nc3cc(Cl)ccc3c(NCCCCN3CCN(CCCN4c5ccccc5CCc5ccccc54)CC3)c2c1`, a half-maximal response in the test with ScN2a [1] (EC50) required 80 nM. Moreover, the Activity in the test on ScN2a [2] was 400 nM; with ScN2a [3], 100 nM.
As to `c1ccc2c(c1)CCc1ccccc1N2CCCN1CCN(CCCNc2c3ccccc3nc3ccccc23)CC1`, in the test on ScN2a [1], the EC50 stood at 230 nM. Besides, the Activity came to 1000 nM with ScN2a [2] and 500 nM with ScN2a [3].
For the compound `c1ccc(N(CCCN2CCN(CCNc3c4ccccc4nc4ccccc34)CC2)c2ccccc2)cc1`, the EC50 in the test with ScN2a [1] is 75 nM. The Activity in the test with ScN2a [2] was 1000 nM; in the test with ScN2a [3] it was 200 nM.
The compound `c1ccc2c(c1)Sc1ccccc1N2CCCN1CCN(CCNc2c3ccccc3nc3ccccc23)CC1` had an EC50 with ScN2a [1] of 370 nM. Further, the Activity worked out at 3000 nM in the test on ScN2a [2] and 600 nM in the test with ScN2a [3].
In the test on ScN2a [1], `COc1ccc2nc3cc(Cl)ccc3c(NCCCCN3CCN(CCCN4c5ccccc5Sc5ccccc54)CC3)c2c1` returned an EC50 of 350 nM. Moreover, the Activity with ScN2a [2] was determined as 2000 nM; in the test with ScN2a [3], 1000 nM.
`c1ccc2c(c1)Sc1ccccc1N2CCCN1CCN(CCCNc2c3ccccc3nc3ccccc23)CC1`: the EC50 in the test on ScN2a [1] turned out to be 140 nM. Further, the Activity in the test with ScN2a [2] came to 1000 nM; in the test with ScN2a [3] it was 500 nM.
In the case of `COc1ccc2nc3cc(Cl)ccc3c(NCCN3CCN(CCCN4c5ccccc5CCc5ccccc54)CC3)c2c1`, a half-maximal effect in the test on ScN2a [1] (EC50) was put at 570 nM. For the same compound, the Activity stood at 2000 nM in the test with ScN2a [2] and 1000 nM in the test on ScN2a [3].
`c1ccc2c(c1)CCc1ccccc1N2CCCN1CCN(CCNc2c3ccccc3nc3ccccc23)CC1`: in the test on ScN2a [1], the EC50 worked out at 20 nM. Moreover, the Activity in the test on ScN2a [2] is listed as 500 nM; with ScN2a [3], 75 nM.
Take `COc1ccc2nc3cc(Cl)ccc3c(NCCN3CCN(CCCN4c5ccccc5Sc5ccccc54)CC3)c2c1`: in the test on ScN2a [1], it took 830 nM to reach a half-maximal effect (EC50). Moreover, the Activity in the test with ScN2a [2] amounted to 4000 nM; with ScN2a [3], 2000 nM.
The compound `CN(C)CCCN1c2ccccc2CCc2ccccc21` [IMIPRAMINE] returned an EC50 with ScN2a [1] of 5000 nM. In addition, the Activity in the test with ScN2a [3] was 10000 nM.
Consider `CCN(CC)CCCC(C)Nc1c2ccc(Cl)cc2nc2ccc(OC)cc12` (stereo not drawn) [QUINACRINE], for which, in the test with ScN2a [1], the midpoint of the response, the EC50, lay at 300 nM. Besides, the Activity in the test with ScN2a [3] is given as 500 nM.

Source of the values: ChEMBL document CHEMBL1137313, “A chimeric ligand approach leading to potent antiprion active acridine derivatives: design, synthesis, and biological investigations” (J Med Chem, 2006).
